Source: ChEMBL document CHEMBL3244340, “Antineoplastic agents. 1. Synthesis and antineoplastic activities of chloroethyl- and methylnitrosourea analogues of thymidine” (J Med Chem, 1978)
pEC50: −log10 of the molar value.

System: L1210
Assay: Cytotoxicity against mouse L1210 cells after 72 hrs by coulter counter analysis
Type: functional
Details: L1210, 72 h, read-out: ED50 (the source's name)
In short: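 Murine L1210 leukemia cells grown in suspension in Fischer's medium with 10% horse serum, 37 °C. Cells exposed to nitrosoureas for 72 h, then counted by Coulter counter, two independent samples in duplicate per concentration. ED50 (concentration inhibiting growth by 50%) estimated from dose-response curves pooled from at least three separate experiments.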

Going from `Cc1cn([C@H]2C[C@H](O)[C@@H](CNC(=O)N(CCCl)N=O)O2)c(=O)[nH]c1=O` to `Cc1cn([C@H]2C[C@H](O)[C@@H](CN(N=O)C(=O)NCCCl)O2)c(=O)[nH]c1=O`, the pEC50 rises from 5.18 to 5.38 (0.20 log units).

Going from `Cc1cn([C@H]2C[C@H](O)[C@@H](CNC(=O)N(C)N=O)O2)c(=O)[nH]c1=O` to `Cc1cn([C@H]2C[C@H](NC(=O)N(C)N=O)[C@@H](CO)O2)c(=O)[nH]c1=O`, the pEC50 rises from 4.02 to 6.00 (1.98 log units). The second is the more potent here.

Going from `Cc1cn([C@H]2C[C@H](NC(=O)N(CCCl)N=O)[C@@H](CO)O2)c(=O)[nH]c1=O` to `O=NN(CCCl)C(=O)NCCCl` [CARMUSTINE], the pEC50 falls from 5.82 to 5.40 (0.42 log units).

System: not listed separately
Assay: Alkylating activity of the compound relative to 1,3-bis-(2-chloroethyl)-1-nitrosourea
Type: physicochemical
Details: not given

Going from `Cc1cn([C@H]2C[C@H](O)[C@@H](CNC(=O)N(CCCl)N=O)O2)c(=O)[nH]c1=O` to `Cc1cn([C@H]2C[C@H](O)[C@@H](CN(N=O)C(=O)NCCCl)O2)c(=O)[nH]c1=O`, the “fold change (FC)” value falls from 0.47 to 0.06.

`Cc1cn([C@H]2C[C@H](O)[C@@H](CNC(=O)N(C)N=O)O2)c(=O)[nH]c1=O` and `Cc1cn([C@H]2C[C@H](NC(=O)N(C)N=O)[C@@H](CO)O2)c(=O)[nH]c1=O` are the same in “fold change (FC)” value: 0.05 for the first, 0.05 for the second.

For `Cc1cn([C@H]2C[C@H](NC(=O)N(CCCl)N=O)[C@@H](CO)O2)c(=O)[nH]c1=O`, the “fold change (FC)” value was 2.1.

System: not listed separately
Assay: Carbamoylating activity of the compound at 5 umol by liquid scintillation spectrometry in presence of [14C]-lysine relative to 1,3-bis-(2-chloroethyl)-1-nitrosourea
Type: physicochemical
Details: not given

`Cc1cn([C@H]2C[C@H](O)[C@@H](CNC(=O)N(CCCl)N=O)O2)c(=O)[nH]c1=O` and `Cc1cn([C@H]2C[C@H](O)[C@@H](CN(N=O)C(=O)NCCCl)O2)c(=O)[nH]c1=O` are the same in “fold change (FC)” value: 1.6 for the first, 1.6 for the second.

Compared with `Cc1cn([C@H]2C[C@H](O)[C@@H](CNC(=O)N(C)N=O)O2)c(=O)[nH]c1=O`, `Cc1cn([C@H]2C[C@H](NC(=O)N(C)N=O)[C@@H](CO)O2)c(=O)[nH]c1=O` is lower in “fold change (FC)” value: 1 for the first, 0.9 for the second.

In the case of `Cc1cn([C@H]2C[C@H](NC(=O)N(CCCl)N=O)[C@@H](CO)O2)c(=O)[nH]c1=O`, the “fold change (FC)” value was 0.9.
